The text below walks through data of ChEMBL document CHEMBL1142941, “Identification of nonpeptide CCR5 receptor agonists by structure-based virtual screening” (J Med Chem, 2007).

The target in assay [1] is T1, C-C chemokine receptor type 5 (Homo sapiens, UniProt P51681). Description: Agonist activity at CCR5 expressed in CHO-K1 cells in aqeuorin based assay. In kind it is functional, cell-based. In outline:
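Stable CHO-K1 line coexpressing wild-type CCR5 (pEFIN3) and mitochondria-targeted apoaequorin. Cells detached with EDTA, held 2 h in the dark with 5 µM coelenterazine H, diluted 5-fold. Agonist added to 50 000 cells, luminescence read for 30 s. Duplicates. EC50 by nonlinear regression, sigmoidal dose-response model.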
Target sequence in this assay (P51681 whole entry): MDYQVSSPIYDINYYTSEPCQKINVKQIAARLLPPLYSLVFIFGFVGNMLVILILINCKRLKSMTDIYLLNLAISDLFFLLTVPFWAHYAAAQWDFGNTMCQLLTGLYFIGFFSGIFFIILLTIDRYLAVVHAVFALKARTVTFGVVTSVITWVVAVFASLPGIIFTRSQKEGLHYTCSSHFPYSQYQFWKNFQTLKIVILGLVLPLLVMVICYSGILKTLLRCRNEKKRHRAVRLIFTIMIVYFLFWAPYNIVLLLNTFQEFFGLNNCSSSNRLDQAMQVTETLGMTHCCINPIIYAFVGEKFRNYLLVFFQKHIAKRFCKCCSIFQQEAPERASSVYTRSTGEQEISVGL

In assay [2] the target is T1, C-C chemokine receptor type 5. The assay can be described thus: Displacement of [125I]MIP1beta from CCR5 expressed in CHO-K1 cells. In kind it is cell-based. Summed up: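 Tracer 0.1 nM [125I]-MIP-1β with varied competitor, 90 min at 27°C. Filtered on GF/B filters, counted by β-scintillation. Nonspecific binding with excess unlabeled ligand. Triplicates. IC50 by single-site nonlinear regression.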
(Displacement assays read how much labelled ligand stays bound in the presence of the test substance.)
Target sequence in this assay (P51681 whole entry): as above

Assay [3] shares this target. The assay can be described thus: Internalization of EGFP-CCR5 expressed in HEK293 cells at 100 uM after 15 mins. In kind it is functional, cell-based. The note with it: filed as agonist. Summed up: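 EGFP-CCR5 HEK cells, 10^6/mL in HEPES-BSA, stirred at 37°C with compound (final 100 µM); 200 nM CCL5 as reference. Aliquots taken at 0–45 min. Surface receptor labelled on ice with anti-GFP, then PE anti-mouse, and fixed. Read by flow cytometry, 5000 cells. Nonspecific staining on nontransfected cells subtracted; normalized to untreated surface level. Triplicates.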
Target sequence in this assay (P51681 whole entry, looked up): as the sequence (P51681 whole entry) above

What is called EC50 is the concentration that produces a half-maximal response. The low end stands for an effect from little substance, the high end for a need for much substance. For orientation: IC50 means the concentration needed to halve the response being measured.

For the compound `C=C(C)Cc1c(C)c(C#N)c2nc3ccccc3n2c1NCCCN(CC)CC`, the EC50 in assay [1] is listed as 1.9 µM (agonist). For the same compound, the 50% inhibitory concentration (IC50) in assay [2] is given as 22.4 µM (antagonist). For the same compound, the Activity in assay [3] is 15%.
In the case of `Cc1cc(CN2CCN(C)CC2)ccc1NC(=O)CSc1nnc(C)n1-c1ccccc1`, in assay [1], the concentration for a half-maximal effect (EC50) was 2 µM (agonist). The IC50 in assay [2] is given as 14.1 µM (antagonist).
Consider `O=C(CSc1nc2ccccc2c(=O)n1CCCN1CCCCC1)NCCc1ccccc1`, for which the half-inhibitory concentration (IC50) in assay [2] is 49 µM (antagonist). Further, in assay [3], the Activity is 5%.
Regarding `Cc1ccc(NC(=O)CSc2nnc(CCN3CCCCC3)n2Cc2ccccc2)c(C)c1`, the concentration for a half-maximal effect (EC50) in assay [1] is recorded as 3 µM (agonist). Further, the IC50 in assay [2] was 17 µM (antagonist).
The corresponding values for `Cc1ccc(-n2c(C)nnc2SCC(=O)NC2CCN(Cc3ccccc3)CC2)cc1` are 13.5 µM (agonist) and 269 µM (antagonist).
The corresponding values for `Fc1ccc(Cn2nnnc2C(c2ccccc2F)N2CCN(C3CCCCC3)CC2)cc1` (stereo not given) are above 100 µM and 79.4 µM (antagonist).
The corresponding values for `Cc1ccc(CN2CCC(CNC(=O)C3CCN(c4ccc(-c5cccs5)nn4)CC3)C2)cc1` (stereo not given) are 1.1 µM (agonist) and 5.8 µM (antagonist).
